ChEMBL document CHEMBL2321838, “Chemistry and pharmacological studies of 3-alkoxy-2,5-disubstituted-pyridinyl compounds as novel selective α4β2 nicotinic acetylcholine receptor ligands that reduce alcohol intake in rats” (J Med Chem, 2013)
The source made the active and inactive calls. The rule behind the calls is not given here.

What was measured:
[1] = molecular target: T1, Neuronal acetylcholine receptor; alpha3/beta4 (Rattus norvegicus, UniProt P04757+P12392); assay: Desensitization of rat alpha3beta4 nACHR expressed in HEK293 cells assessed as inhibition of 86Rb+ efflux preincubated for 10 mins measured after 2 hrs by liquid scintillation counting analysis; format: cell-based
T1 sequence (P04757 whole entry): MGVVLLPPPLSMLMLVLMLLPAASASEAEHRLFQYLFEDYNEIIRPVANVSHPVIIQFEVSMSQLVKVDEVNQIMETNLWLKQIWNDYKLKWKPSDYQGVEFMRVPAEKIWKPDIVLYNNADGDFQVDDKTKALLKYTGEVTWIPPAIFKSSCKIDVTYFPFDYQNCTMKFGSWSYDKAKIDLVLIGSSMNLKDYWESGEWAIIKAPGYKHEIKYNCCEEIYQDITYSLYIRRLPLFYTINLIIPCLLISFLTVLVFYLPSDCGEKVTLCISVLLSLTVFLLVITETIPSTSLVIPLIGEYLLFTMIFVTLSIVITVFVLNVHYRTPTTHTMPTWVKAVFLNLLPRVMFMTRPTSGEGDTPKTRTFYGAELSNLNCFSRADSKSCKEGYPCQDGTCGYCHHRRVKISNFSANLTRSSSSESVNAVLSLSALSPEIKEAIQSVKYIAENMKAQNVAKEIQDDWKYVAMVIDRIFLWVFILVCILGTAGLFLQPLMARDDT
T1 sequence (P12392 whole entry): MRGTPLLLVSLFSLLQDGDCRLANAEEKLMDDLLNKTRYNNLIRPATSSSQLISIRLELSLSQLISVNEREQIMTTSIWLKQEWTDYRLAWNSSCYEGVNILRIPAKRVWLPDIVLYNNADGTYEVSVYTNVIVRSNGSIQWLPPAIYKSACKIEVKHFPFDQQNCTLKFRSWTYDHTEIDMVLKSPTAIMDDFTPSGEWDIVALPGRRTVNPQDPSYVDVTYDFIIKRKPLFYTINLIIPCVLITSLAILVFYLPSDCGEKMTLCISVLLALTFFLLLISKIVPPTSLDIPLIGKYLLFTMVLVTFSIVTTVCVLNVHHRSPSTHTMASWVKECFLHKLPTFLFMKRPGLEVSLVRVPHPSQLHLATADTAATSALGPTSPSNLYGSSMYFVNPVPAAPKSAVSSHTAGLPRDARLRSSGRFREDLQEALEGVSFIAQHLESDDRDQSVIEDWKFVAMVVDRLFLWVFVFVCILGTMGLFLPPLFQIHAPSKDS

[2] = molecular target: T1, Neuronal acetylcholine receptor; alpha3/beta4; assay: Agonist activity at rat alpha3beta4 nACHR expressed in HEK293 cells assessed as […] by liquid scintillation counting analysis; format: cell-based
[3] = molecular target: T2, Neuronal acetylcholine receptor; alpha4/beta2 (Homo sapiens, UniProt P17787+P43681); assay: Agonist activity at human alpha4beta2 nACHR expressed in HEK293 cells assessed as […] by liquid scintillation counting analysis; format: cell-based
T2 sequence (P17787 whole entry): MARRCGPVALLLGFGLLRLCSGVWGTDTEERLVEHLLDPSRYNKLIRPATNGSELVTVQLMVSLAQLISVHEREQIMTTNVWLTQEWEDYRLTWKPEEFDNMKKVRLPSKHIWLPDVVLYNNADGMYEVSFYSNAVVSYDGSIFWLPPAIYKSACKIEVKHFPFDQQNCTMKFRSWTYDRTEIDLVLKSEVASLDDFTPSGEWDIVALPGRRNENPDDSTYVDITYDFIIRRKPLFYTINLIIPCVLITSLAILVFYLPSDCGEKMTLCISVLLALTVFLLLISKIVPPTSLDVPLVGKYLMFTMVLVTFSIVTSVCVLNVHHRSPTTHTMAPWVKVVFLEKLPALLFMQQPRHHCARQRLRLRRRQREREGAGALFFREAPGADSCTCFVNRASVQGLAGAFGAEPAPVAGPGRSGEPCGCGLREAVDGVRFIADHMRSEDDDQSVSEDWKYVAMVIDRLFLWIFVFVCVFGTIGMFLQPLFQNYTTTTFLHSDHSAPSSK
T2 sequence (P43681 whole entry): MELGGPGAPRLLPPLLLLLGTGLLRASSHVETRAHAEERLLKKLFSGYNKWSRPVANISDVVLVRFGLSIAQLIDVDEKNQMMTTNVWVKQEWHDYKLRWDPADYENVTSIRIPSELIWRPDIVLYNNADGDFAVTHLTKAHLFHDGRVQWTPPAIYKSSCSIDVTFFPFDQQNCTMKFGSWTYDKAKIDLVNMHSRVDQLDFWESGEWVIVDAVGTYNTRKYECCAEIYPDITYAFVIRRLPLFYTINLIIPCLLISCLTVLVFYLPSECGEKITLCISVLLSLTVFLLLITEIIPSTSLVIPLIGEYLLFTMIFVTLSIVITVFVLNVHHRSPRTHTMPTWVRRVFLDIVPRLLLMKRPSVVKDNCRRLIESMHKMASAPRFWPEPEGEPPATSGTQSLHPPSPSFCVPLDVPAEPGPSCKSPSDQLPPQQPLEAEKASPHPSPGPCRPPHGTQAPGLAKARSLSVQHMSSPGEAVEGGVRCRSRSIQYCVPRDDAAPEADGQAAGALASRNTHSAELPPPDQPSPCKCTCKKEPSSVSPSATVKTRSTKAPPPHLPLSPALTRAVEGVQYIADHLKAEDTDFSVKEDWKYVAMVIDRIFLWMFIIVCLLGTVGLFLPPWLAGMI

[4] = molecular target: Neuronal acetylcholine receptor; alpha4/beta2 (Rattus norvegicus) (UniProt P09483+P12390); assay: Ratio of (-)-nicotine Ki to compound Ki for rat alpha4beta2 nACHR; format: protein-complex assay
[5] = molecular target: T2, Neuronal acetylcholine receptor; alpha4/beta2; assay: Agonist activity at human alpha4beta2 nACHR expressed in HEK293 cells assessed as […] by liquid scintillation counting analysis relative to nicotine; format: cell-based
[6] = organism: Rattus norvegicus; assay: Selectivity ratio of Ki for rat alpha7 nACHR to rat alpha4beta2 nACHR
[7] = organism: Rattus norvegicus; assay: Selectivity ratio of Ki for rat alpha3beta4 nACHR to rat alpha4beta2 nACHR
[8] = organism: Rattus norvegicus; assay: Displacement of [3H]-Epibatidine from rat nACHR fore-brain by liquid scintillation counting analysis
[9] = molecular target: T1, Neuronal acetylcholine receptor; alpha3/beta4; assay: Displacement of [3H]-Epibatidine from rat alpha3beta4 nACHR expressed in HEK293 cell membranes by liquid scintillation counting analysis; parameters: species or system Membrane
[10] = molecular target: Neuronal acetylcholine receptor; alpha3/beta4 (Rattus norvegicus) (UniProt P04757+P12392); assay: Agonist activity at rat alpha3beta4 nACHR expressed in HEK293 cells assessed as stimulation of 86Rb+ efflux after 2 hrs by liquid scintillation counting analysis relative to nicotine; format: cell-based
[11] = molecular target: T2, Neuronal acetylcholine receptor; alpha4/beta2; assay: Desensitization of human alpha4beta2 nACHR expressed in HEK293 cells assessed as inhibition of 86Rb+ efflux preincubated for 10 mins measured after 2 hrs by liquid scintillation counting analysis; format: cell-based
[12] = tested on: Mustela putorius furo; assay: Toxicity in ferret assessed as induction of emetic episodes at 0.5 mg/kg, sc measured for 60 mins; format: organism-based; parameters: dose 0.5 mg/kg, route subcutaneous; details: in vivo, 1 h
In short: (§1)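 Male ferrets (0.9−1.5 kg), food withheld overnight, water ad libitum. Drug in 0.9% saline, given subcutaneously in the subscapular region after a 30 min acclimation in an individual polycarbonate enclosure. Emesis and nausea-linked behaviours (retching, oral stereotypy, backward walking, locomotion) were scored by 60 min observation with video recording. Affected animals were then given granisetron plus dexamethasone 1 mg/kg i.p.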

[13] = tested on: Mustela putorius furo; assay: Toxicity in ferret assessed as increase in breathing at 0.5 mg/kg, sc measured for 60 mins; format: organism-based; parameters: dose 0.5 mg/kg, route subcutaneous; details: in vivo, 1 h; in short: as §1
[14] = tested on: Mustela putorius furo; assay: Toxicity in ferret assessed as cessation of movement at 0.5 mg/kg, sc measured for 60 mins; format: organism-based; parameters: dose 0.5 mg/kg, route subcutaneous; details: in vivo, 1 h; in short: as §1
[15] = tested on: Mustela putorius furo; assay: Toxicity in ferret assessed as reduction in locomotor behavior at 0.5 mg/kg, sc measured 1.05 mins to 1 hr post injection; format: organism-based; parameters: dose 0.5 mg/kg, route subcutaneous; details: in vivo; in short: as §1
[16] = tested on: Mustela putorius furo; assay: Toxicity in ferret assessed as backward walking episodes at 0.5 mg/kg, sc measured 2.20 mins post injection; format: organism-based; parameters: dose 0.5 mg/kg, route subcutaneous; details: in vivo, 132 s; in short: as §1
[17] = tested on: Mustela putorius furo; assay: Toxicity in ferret assessed as induction of licking behavior at 0.5 mg/kg, sc measured 2.20 mins post injection; format: organism-based; parameters: dose 0.5 mg/kg, route subcutaneous; details: in vivo, 132 s; in short: as §1
[18] = tested on: Mustela putorius furo; assay: Toxicity in ferret assessed as induction of retching at 0.5 mg/kg, sc measured for 60 mins; format: organism-based; parameters: dose 0.5 mg/kg, route subcutaneous; details: in vivo, 1 h; in short: as §1
[19] = tested on: Mustela putorius furo; assay: Toxicity in ferret assessed as induction of stereotypical behavior at 1 to 30 mg/kg, sc measured for 60 mins; format: organism-based; parameters: dose 1-30 mg/kg, route subcutaneous; details: in vivo, 1 h
In short: (§2)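 Male ferrets (0.9–1.5 kg), food withheld overnight, water ad libitum. After 30 min acclimation alone in an enclosure, single s.c. subscapular injection (1–30 mg/kg in 0.9% saline); emetic episodes and nausea-related stereotypical behaviours (gagging, licking, backward walking) scored by 60 min observation with video recording; n = 6.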

[20] = tested on: Mustela putorius furo; assay: Toxicity in ferret assessed as induction of emetic episodes at 1 to 30 mg/kg, sc measured for 60 mins; format: organism-based; parameters: dose 1-30 mg/kg, route subcutaneous; details: in vivo, 1 h; in short: as §2
[21] = tested on: Rattus norvegicus; assay: Reduction of alcohol intake in alcohol-preferring rat at 1 mg/kg, sc after 24 hrs; format: functional, organism-based; parameters: dose 1 mg/kg
In short: (§3)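 Adult male selectively bred alcohol-preferring (P) rats with two-bottle access (water, alcohol) in Richter tubes, 12:12 light–dark, 22 °C. After stable baseline, single s.c. injection of 0.33, 1 or 3 mg/kg or vehicle; alcohol and water intake (g/kg) read at 2, 4, 6 and 24 h. Crossover, random assignment, ≥3 days between injections, n = 18; mean ± SEM.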

[22] = tested on: Rattus norvegicus; assay: Reduction of alcohol intake in alcohol-preferring rat at 3 mg/kg, sc after 6 to 24 hrs; format: functional, organism-based; parameters: dose 3 mg/kg; in short: as §3
[23] = tested on: Rattus norvegicus; assay: Reduction of alcohol intake in alcohol-preferring rat at […], sc after 2 to 24 hrs; format: functional, organism-based; parameters: dose 0.33 mg/kg
[24] = tested on: Rattus norvegicus; assay: Reduction of alcohol intake in sc dosed alcohol-preferring rat after 2 to 24 hrs relative to vehicle-treated control; format: functional, organism-based; in short: as §3

Compound | IC50 [1] | EC50 ([2]; hek293) | EC50 ([3]; hek293) | Emax [5] | Ratio Ki [6] | Ratio Ki [7] | also measured
Cc1ncc(C#CCCCCF)cc1OC[C@@H]1CCN1 | > 10 µM | Not Active | Not Active | – | – | – | –
Cc1ncc(C#CCCCCO)cc1OC[C@@H]1CCN1 | > 10 µM | Not Active | – | 20% | 40000 | 70000 | Ratio Ki [4]: 2; EC50 ([3]; read-out: EC50): 0.45 µM
CCCCC#Cc1cnc(C(F)(F)F)c(OC[C@@H]2CCN2)c1 | – | – | – | – | – | – | Ratio Ki [8]: > 100000; Ki [9]: > 100 µM
OCCCCC#Cc1cncc(OC[C@@H]2CCN2)c1 | – | – | – | – | 11000 | 31000 | Emax [10]: 12%; EC50 ([2]; read-out: EC50): 30 µM; IC50 [11]: 0.011 µM
c1cnc2cc3c(cc2n1)[C@@H]1CNC[C@H]3C1 [VARENICLINE] | – | – | – | – | – | – | Activity [12]: Non-toxic; Activity [13]: Toxic; Activity [14]: Toxic; Activity [15]: Toxic; Activity [16]: Toxic; Activity [17]: Toxic; Activity [18]: Toxic; EC50 ([2]; read-out: EC50): 21 µM
Cc1ncc(C#CC2CC2)cc1OC[C@@H]1CCN1 | > 10 µM | Not Active | – | 17% | 16000 | 16000 | –
CCCCC#Cc1cnc(C)c(OC[C@@H]2CCN2)c1 | > 10 µM | Not Active | – | 15% | 7800 | 19000 | Activity [19]: Non-toxic; Activity [20]: Non-toxic; Activity [21]: Active; Activity [22]: Active; Activity [23]: inactive; Activity [24]: Dose-dependent effect
Cc1ncc(C#CCCCCCl)cc1OC[C@@H]1CCN1 | > 10 µM | Not Active | Not Active | – | 13000 | 17000 | Ratio Ki [8]: 32
CCCCC#Cc1cnc(C)c(OC[C@@H]2CCCN2)c1 | – | Not Active | Not Active | – | – | – | –
